The source made the active and inactive calls. The calls are words filed in the database; no cut-off is given here.
Tests used:
[1] = Cytotoxicity against human Huh-7 cells by luminescence based cell viability assay
[2] = system: Human immunodeficiency virus 1; assay: Antiviral activity against Human immunodeficiency virus 1 3B virus infected in human MT2 cells assessed as inhibition of virus-induced cytopathic effect by colorimetry; format: functional, organism-based
How it was run: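 MT-2 cells, 1 × 10^3 per well in triplicate, infected with HIV-1 IIIB at 0.1 TCID50/cell and cultured with compounds. Viral CPE quantified by MTT colorimetry after 5 days to estimate EC50.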

Hepatitis C virus [3] = assay: Antiviral activity against Hepatitis C virus genotype 1b Con1 infected in human Huh-luc/neo-ET replicon cells assessed as reduction of replicon luciferase signal after 72 hrs by luciferase reporter assay in presence of 10% fetal bovine serum; format: functional, organism-based, Hepacivirus hominis
How it was run: (§1)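 Huh-luc/neo-ET cells without G418, incubated with serially diluted compounds in medium containing 5%, 10%, 20% or 40% (vol/vol) FBS. Firefly luciferase read after 72 h. EC50 from dose-effect curves. The 0% value is a theoretical EC50 extrapolated from the plot of EC50 versus serum level. Means ± SD of three independent experiments.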

Hepatitis C virus [4] = assay: Antiviral activity against Hepatitis C virus genotype 1b Con1 infected in human Huh-luc/neo-ET replicon cells assessed as reduction of replicon luciferase signal after 72 hrs by luciferase reporter assay in presence of 5% fetal bovine serum; format: functional, organism-based, Hepacivirus hominis
How it was run: as §1

MT2 = assay: Cytotoxicity against human MT2 cells after 5 days by colorimetry; format: cell-based; conditions: MT2, 120 h
How it was run: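 Uninfected MT-2 cells coincubated with compounds for 5 days. Cytotoxicity by colorimetric quantitation.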

Hepatitis C virus [5] = assay: Antiviral activity against Hepatitis C virus genotype 1b Con1 infected in human Huh-luc/neo-ET replicon cells assessed as reduction of replicon luciferase signal after 72 hrs by luciferase reporter assay in presence of 40% fetal bovine serum; format: functional, organism-based, Hepacivirus hominis
How it was run: as §1

Hepatitis C virus [6] = assay: Antiviral activity against Hepatitis C virus genotype 1b Con1 infected in human Huh-luc/neo-ET replicon cells assessed as reduction in viral RNA level after 72 hrs by RT-PCR; format: functional, organism-based, Hepacivirus hominis
How it was run: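 Cells seeded at 1 × 10^5 per well and treated with DMSO or compound up to 250 nM for 24, 48 or 72 h. Total RNA diluted to 50 ng/μl. Replicon RNA (5′ UTR) measured in triplicate by one-step qRT-PCR, normalized to β-actin mRNA, and expressed as percent of mock control. Three independent repeats.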

Hepatitis C virus [7] = assay: Antiviral activity against Hepatitis C virus genotype 1b Con1 infected in human Huh-luc/neo-ET replicon cells assessed as reduction of replicon luciferase signal after 72 hrs by luciferase reporter assay in presence of 20% fetal bovine serum; format: functional, organism-based, Hepacivirus hominis
How it was run: as §1

Hepatitis C virus [8] = assay: Antiviral activity against blasticidin resistant Hepatitis C virus genotype 1b Con1 replicon infected in human HuH7 cells assessed as reduction in viral RNA level by RT-PCR; format: functional, organism-based, Hepacivirus hominis; conditions: Con1, Huh-7
Hepatitis C virus [9] = assay: Antiviral activity against Hepatitis C virus genotype 1b Con1 infected in human Huh-luc/neo-ET replicon cells assessed as viral replicon survival dosed at 300 nM incubated for 9 days followed by compound removal and reintroduction of 250 ug/ml G418 measured after 15 days post compound withdrawal; format: functional, Hepacivirus hominis
How it was run: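 In a separate run, Huh-luc/neo-ET replicon cells were treated for 9 days without G418. Drug was then withdrawn and cells were kept for a 15-day rebound period under G418 selection. Surviving cells were scored as the fraction of the population that outlasted selection.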

Hepatitis C virus [10] = assay: Antiviral activity against Hepatitis C virus genotype 1b Con1 infected in human Huh-luc/neo-ET replicon cells assessed as reduction of replicon luciferase signal after 72 hrs by luciferase reporter assay in presence of 0% fetal bovine serum; format: functional, organism-based, Hepacivirus hominis
How it was run: as §1

Hepatitis C virus [11] = assay: Antiviral activity against Hepatitis C virus genotype 2a JFH1 infected in human YSGR-JFH replicon cells assessed as inhibition of virus RNA level after 72 hrs by quantitative RT-PCR; format: functional, organism-based, Hepacivirus hominis; conditions: subtype 2a JFH1, 72 h
How it was run: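 YSGR-JFH genotype 2a subgenomic replicon cells (maintained with 400 μg/ml G418), 1 × 10^5 per well, incubated with DMSO, serially varied compound, or IFN-α-2a for 72 h. HCV RNA by qRT-PCR normalized to β-actin, as percent of mock-treated control. Mean ± SD of three independent experiments.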

Hepatitis C virus [12] = assay: Antiviral activity against Hepatitis C virus genotype 1b Con1 infected in human Huh-luc/neo-ET replicon cells assessed as inhibition of viral rebound dosed at 1 uM incubated for 12 days followed by compound removal and reintroduction of 250 ug/ml G418 measured after 9 days post compound withdrawal; format: functional, organism-based; conditions: Hepacivirus hominis
How it was run: (§2)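 Huh-luc/neo-ET cells were seeded at 2 × 10^5 per well and kept without G418 for 12 days with DMSO or up to 1 μM drug. Cells were split every 3 days, with medium and drug renewed. Drug was then removed and 250 μg/ml G418 added for 12 more days, sampling at confluence. HCV 5′UTR RNA was measured by one-step qRT-PCR, normalised to β-actin and expressed relative to mock. Viability was read by CellTiter-Glo as % of mock.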

Hepatitis C virus [13] = assay: Antiviral activity against Hepatitis C virus genotype 1b Con1 infected in human Huh-luc/neo-ET replicon cells assessed as inhibition of viral RNA level dosed at >300 nM incubated for 12 days measured after 12 days of exposure relative to untreated control
Hepatitis C virus [14] = assay: Antiviral activity against Hepatitis C virus genotype 1b Con1 infected in human Huh-luc/neo-ET replicon cells assessed as inhibition of viral rebound dosed at 300 nM incubated for 12 days followed by compound removal and reintroduction of 250 ug/ml G418 measured after 9 days post compound withdrawal; format: functional, organism-based; conditions: Hepacivirus hominis
How it was run: as §2

Hepatitis C virus [15] = assay: Antiviral activity against Hepatitis C virus genotype 1b Con1 infected in human Huh-luc/neo-ET replicon cells assessed as inhibition of virus-induced cytopathic effect after 48 hrs by luciferase reporter assay; format: functional, organism-based, Hepacivirus hominis
How it was run: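 Huh-luc/neo-ET cells seeded at 1 × 10^5 per well and treated with DMSO or serially diluted compound up to 250 nM. Harvested at 24 or 48 h. Luciferase run in triplicate and RLU normalized to total protein (Bradford), expressed as percent of mock control. Three independent repeats averaged.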

Hepatitis C virus [16] = assay: Antiviral activity against Hepatitis C virus genotype 1b Con1 infected in human Huh-luc/neo-ET replicon cells assessed as viral replicon survival dosed at 50 nM incubated for 12 days followed by compound removal and reintroduction of 250 ug/ml G418 measured after 6 days post compound withdrawal; format: functional, Hepacivirus hominis
How it was run: as §2

Hepatitis C virus [17] = assay: Antiviral activity against Hepatitis C virus genotype 1b Con1 infected in human Huh-luc/neo-ET replicon cells assessed as reduction of virus-induced cytopathic effect after 72 hrs by luciferase reporter assay; format: functional, organism-based, Hepacivirus hominis
How it was run: (§3)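 Replicon cells grown without G418, seeded at 5 × 10^3 per well, treated next day in duplicate with serial dilutions (DMSO control) at 37°C for 72 h. After a PBS wash, cells lysed in ice-cold passive lysis reagent and firefly luciferase RLU read as percent of compound-free control. EC50 by nonlinear regression of the dose-effect curve.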

Hepatitis C virus [18] = assay: Antiviral activity against Hepatitis C virus genotype 1b Con1 infected in human Huh-luc/neo-ET replicon cells assessed as reduction of replicon luciferase signal after 72 hrs by luciferase reporter assay; format: functional, organism-based, Hepacivirus hominis
How it was run: as §3

SMILES: O=C(O)c1cc(C(=O)O)cc(-c2ccc(-c3c4nc(c(-c5ccc(-c6cc(C(=O)O)cc(C(=O)O)c6)cc5)c5ccc([nH]5)c(-c5ccc(-c6cc(C(=O)O)cc(C(=O)O)c6)cc5)c5ccc([nH]5)c(-c5ccc(-c6cc(C(=O)O)cc(C(=O)O)c6)cc5)c5nc3C=C5)C=C4)cc2)c1
- CC50 [1]: > 50000 nM
- EC50 [2]: 3670 nM
- EC50 (Hepatitis C virus [3]): 24 nM
- EC50 (Hepatitis C virus [4]): 13 nM
- CC50 (MT2): 18000 nM
- EC50 (Hepatitis C virus [5]): 69 nM
- EC50 (Hepatitis C virus [6]): 29.2 nM
- inhibition (Hepatitis C virus [6]; Hepacivirus hominis): Dose-dependent effect
- EC50 (Hepatitis C virus [7]): 39 nM
- EC50 (Hepatitis C virus [8]): 14 nM
- Survival (Hepatitis C virus [9]): 0.4%
- EC50 (Hepatitis C virus [10]): 6.5 nM
- EC50 (Hepatitis C virus [11]): 1380 nM
- inhibition (Hepatitis C virus [12]): Active
- fold change (FC) (Hepatitis C virus [13]): 4.5
- inhibition (Hepatitis C virus [14]): Active
- EC50 (Hepatitis C virus [15]): 19.2 nM
- inhibition (Hepatitis C virus [15]; Hepacivirus hominis): Dose-dependent effect
- Survival (Hepatitis C virus [16]): 8.5%
- EC50 (Hepatitis C virus [17]): 17.6 nM
- inhibition (Hepatitis C virus [17]; Hepacivirus hominis): Dose-dependent effect
- EC50 (Hepatitis C virus [18]): 24 nM
